# Experimental data as given in ChEMBL document CHEMBL4689842, “EUbOPEN Chemogenomics Library wave 1” (2021).
# Several values for one entry are separate records, joined by “and”; a condition that tells them apart may be missing. Equal entries are not always repeated.
# System: U2OS
# Assay: Multiplex assay against U2OS
# Assay type: toxicity, cell-based
# Conditions: human
# Method in brief: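 Cells were classed with CellPathfinder machine-learning gating, first as Hoechst high-intensity objects or normal cells, then (normal cells) as healthy, pyknosed or fragmented nuclei, and finally (pyknosed cells) as mitotic or apoptotic. Staining of live cells at seeding used Hoechst33342, BioTracker Green Microtubule Cytoskeleton Dye, MitoTracker Red and Annexin V Alexa Fluor 680, with imaging on a CQ1 microscope at 37°C and 5% CO2 after compound addition. Tubulin, mitochondrial-mass and membrane-permeability phenotypes are per cents of healthy-nucleus cells.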
# [1] = 12 h, 10 µM, compound concentration 10 uM, replicate 1
# [2] = 12 h, 10 µM, compound concentration 10 uM, replicate 2
# [3] = 24 h, 10 µM, compound concentration 10 uM, replicate 1
# [4] = 24 h, 10 µM, compound concentration 10 uM, replicate 2
# [5] = 48 h, 10 µM, compound concentration 10 uM, replicate 1
# [6] = 48 h, 10 µM, compound concentration 10 uM, replicate 2
# [7] = 12 h, 1 µM, compound concentration 1 uM, replicate 1
# [8] = 12 h, 1 µM, compound concentration 1 uM, replicate 2
# [9] = 24 h, 1 µM, compound concentration 1 uM, replicate 1
# [10] = 24 h, 1 µM, compound concentration 1 uM, replicate 2
# [11] = 48 h, 1 µM, compound concentration 1 uM, replicate 1
# [12] = 48 h, 1 µM, compound concentration 1 uM, replicate 2
smiles,measurement,setting,value
CCOCCn1cc(C(=O)Nc2ccc(-n3nc(-c4cccnc4)cc3C(F)(F)F)cn2)ccc1=O [BI 1935],Population Apoptotic (%),[1],22% and 50% and 42%
same,Population Healthy Nuclei (%),[1],82% and 63% and 91%
same,Population Hoechst High Intensity Objects (%),[1],4% and 8% and 3%
same,Population Mitotic Cells (%),[1],77% and 50% and 57%
same,Population Normal (%),[1],95% and 91% and 96%
same,Total Cell Count,[1],162 and 131 and 216
same,Population Apoptotic (%),[2],28% and 47% and 16%
same,Population Fragmented Nuclei (%),[2],5% and 8% and 12%
same,Population Healthy Nuclei (%),[2],77% and 65%
same,Population Hoechst High Intensity Objects (%),[2],10% and 7% and 9%
same,Population Mitochondria Different-Phenotype (%),[2],22% and 47% and 19%
same,Population Mitotic Cells (%),[2],71% and 52% and 83%
same,Population Normal (%),[2],89% and 92% and 90%
same,Total Cell Count,[2],89 and 79 and 129
same,Population Apoptotic (%),[3],42% and 33% and 27%
same,Population Healthy Nuclei (%),[3],62% and 86% and 91%
same,Population Hoechst High Intensity Objects (%),[3],6% and 3%
same,Population Mitochondria Different-Phenotype (%),[3],51% and 17% and 20%
same,Population Mitotic Cells (%),[3],57% and 66% and 72%
same,Population Normal (%),[3],93% and 96%
same,Total Cell Count,[3],147 and 211 and 291
same,Population Apoptotic (%),[4],46% and 40% and 66%
same,Population Fragmented Nuclei (%),[4],3% and 9%
same,Population Healthy Nuclei (%),[4],82% and 66%
same,Population Hoechst High Intensity Objects (%),[4],7% and 8%
same,Population Mitochondria Different-Phenotype (%),[4],27% and 50%
same,Population Mitotic Cells (%),[4],53% and 60% and 33%
same,Population Normal (%),[4],92% and 91%
same,Population Tubulin-Different-Phenotype (%),[4],27% and 44% and 22%
same,Total Cell Count,[4],101 and 92 and 149
same,Population Apoptotic (%),[5],51%
same,Population Fragmented Nuclei (%),[5],16%
same,Population Healthy Nuclei (%),[5],64%
same,Population Hoechst High Intensity Objects (%),[5],10%
same,Population Membrane Permeable-Phenotype (%),[5],15%
same,Population Mitochondria Different-Phenotype (%),[5],26%
same,Population Mitotic Cells (%),[5],48%
same,Population Normal (%),[5],89%
same,Population Pyknosed Nuclei (%),[5],19%
same,Population Tubulin-Different-Phenotype (%),[5],51%
same,Total Cell Count,[5],178
same,Population Apoptotic (%),[6],52%
same,Population Fragmented Nuclei (%),[6],7%
same,Population Healthy Nuclei (%),[6],73%
same,Population Hoechst High Intensity Objects (%),[6],4%
same,Population Membrane Permeable-Phenotype (%),[6],17%
same,Population Mitochondria Different-Phenotype (%),[6],30%
same,Population Mitotic Cells (%),[6],47%
same,Population Normal (%),[6],95%
same,Population Tubulin-Different-Phenotype (%),[6],40%
same,Total Cell Count,[6],114
CC(C)NCC(O)COc1ccc(CCOCC2CC2)cc1.Cl (centres undefined) [BETAXOLOL HYDROCHLORIDE],Population Apoptotic (%),[7],60%
same,Population Fragmented Nuclei (%),[7],9%
same,Population Healthy Nuclei (%),[7],84%
same,Population Hoechst High Intensity Objects (%),[7],8%
same,Population Mitochondria Different-Phenotype (%),[7],14%
same,Population Mitotic Cells (%),[7],40%
same,Population Normal (%),[7],92%
same,Population Pyknosed Nuclei (%),[7],6%
same,Population Tubulin-Different-Phenotype (%),[7],12%
same,Total Cell Count,[7],175
same,Population Apoptotic (%),[8],100%
same,Population Fragmented Nuclei (%),[8],2%
same,Population Healthy Nuclei (%),[8],95%
same,Population Hoechst High Intensity Objects (%),[8],16%
same,Population Membrane Permeable-Phenotype (%),[8],6%
same,Population Mitochondria Different-Phenotype (%),[8],2%
same,Population Mitotic Cells (%),[8],0%
same,Population Normal (%),[8],83%
same,Population Pyknosed Nuclei (%),[8],2%
same,Population Tubulin-Different-Phenotype (%),[8],9%
same,Total Cell Count,[8],55
same,Population Apoptotic (%),[1],52%
same,Population Fragmented Nuclei (%),[1],14%
same,Population Healthy Nuclei (%),[1],69%
same,Population Hoechst High Intensity Objects (%),[1],5%
same,Population Membrane Permeable-Phenotype (%),[1],2%
same,Population Mitochondria Different-Phenotype (%),[1],64%
same,Population Mitotic Cells (%),[1],47%
same,Population Normal (%),[1],94%
same,Population Pyknosed Nuclei (%),[1],16%
same,Population Tubulin-Different-Phenotype (%),[1],53%
same,Total Cell Count,[1],124
same,Population Apoptotic (%),[2],23%
same,Population Fragmented Nuclei (%),[2],9%
same,Population Healthy Nuclei (%),[2],77%
same,Population Hoechst High Intensity Objects (%),[2],7%
same,Population Membrane Permeable-Phenotype (%),[2],5%
same,Population Mitochondria Different-Phenotype (%),[2],72%
same,Population Mitotic Cells (%),[2],76%
same,Population Normal (%),[2],92%
same,Population Pyknosed Nuclei (%),[2],13%
same,Population Tubulin-Different-Phenotype (%),[2],49%
same,Total Cell Count,[2],107
same,Population Apoptotic (%),[9],28%
same,Population Fragmented Nuclei (%),[9],8%
same,Population Healthy Nuclei (%),[9],83%
same,Population Membrane Permeable-Phenotype (%),[9],3%
same,Population Mitochondria Different-Phenotype (%),[9],10%
same,Population Mitotic Cells (%),[9],71%
same,Population Pyknosed Nuclei (%),[9],7%
same,Population Tubulin-Different-Phenotype (%),[9],8%
same,Total Cell Count,[9],202
same,Population Apoptotic (%),[10],33%
same,Population Fragmented Nuclei (%),[10],3%
same,Population Healthy Nuclei (%),[10],85%
same,Population Hoechst High Intensity Objects (%),[10],5%
same,Population Membrane Permeable-Phenotype (%),[10],4%
same,Population Mitochondria Different-Phenotype (%),[10],6%
same,Population Mitotic Cells (%),[10],66%
same,Population Normal (%),[10],94%
same,Population Pyknosed Nuclei (%),[10],10%
same,Population Tubulin-Different-Phenotype (%),[10],2%
same,Total Cell Count,[10],59
same,Population Apoptotic (%),[3],57%
same,Population Fragmented Nuclei (%),[3],13%
same,Population Healthy Nuclei (%),[3],70%
same,Population Hoechst High Intensity Objects (%),[3],6%
same,Population Membrane Permeable-Phenotype (%),[3],7%
same,Population Mitochondria Different-Phenotype (%),[3],59%
same,Population Mitotic Cells (%),[3],42%
same,Population Normal (%),[3],93%
same,Population Pyknosed Nuclei (%),[3],16%
same,Population Tubulin-Different-Phenotype (%),[3],31%
same,Total Cell Count,[3],139
same,Population Apoptotic (%),[4],40%
same,Population Fragmented Nuclei (%),[4],7%
same,Population Healthy Nuclei (%),[4],78%
same,Population Hoechst High Intensity Objects (%),[4],5%
same,Population Membrane Permeable-Phenotype (%),[4],5%
same,Population Mitochondria Different-Phenotype (%),[4],78%
same,Population Mitotic Cells (%),[4],60%
same,Population Normal (%),[4],94%
same,Population Pyknosed Nuclei (%),[4],15%
same,Population Tubulin-Different-Phenotype (%),[4],46%
same,Total Cell Count,[4],106
same,Population Apoptotic (%),[11],25%
same,Population Fragmented Nuclei (%),[11],8%
same,Population Healthy Nuclei (%),[11],81%
same,Population Membrane Permeable-Phenotype (%),[11],2%
same,Population Mitochondria Different-Phenotype (%),[11],7%
same,Population Mitotic Cells (%),[11],74%
same,Population Pyknosed Nuclei (%),[11],10%
same,Population Tubulin-Different-Phenotype (%),[11],6%
same,Total Cell Count,[11],296
same,Population Apoptotic (%),[12],50%
same,Population Fragmented Nuclei (%),[12],9%
same,Population Healthy Nuclei (%),[12],80%
same,Population Hoechst High Intensity Objects (%),[12],3%
same,Population Membrane Permeable-Phenotype (%),[12],5%
same,Population Mitochondria Different-Phenotype (%),[12],16%
same,Population Mitotic Cells (%),[12],50%
same,Population Normal (%),[12],96%
same,Population Pyknosed Nuclei (%),[12],9%
same,Population Tubulin-Different-Phenotype (%),[12],10%
same,Total Cell Count,[12],87
same,Population Apoptotic (%),[5],52%
same,Population Fragmented Nuclei (%),[5],19%
same,Population Healthy Nuclei (%),[5],68%
same,Population Hoechst High Intensity Objects (%),[5],4%
same,Population Membrane Permeable-Phenotype (%),[5],3%
same,Population Mitochondria Different-Phenotype (%),[5],34%
same,Population Mitotic Cells (%),[5],47%
same,Population Normal (%),[5],95%
same,Population Pyknosed Nuclei (%),[5],12%
same,Population Tubulin-Different-Phenotype (%),[5],21%
same,Total Cell Count,[5],200
same,Population Apoptotic (%),[6],54%
same,Population Fragmented Nuclei (%),[6],9%
same,Population Healthy Nuclei (%),[6],75%
same,Population Hoechst High Intensity Objects (%),[6],5%
same,Population Membrane Permeable-Phenotype (%),[6],9%
same,Population Mitochondria Different-Phenotype (%),[6],50%
same,Population Mitotic Cells (%),[6],45%
same,Population Normal (%),[6],94%
same,Population Pyknosed Nuclei (%),[6],15%
same,Population Tubulin-Different-Phenotype (%),[6],25%
same,Total Cell Count,[6],152
Cc1sc2c(c1C)C(c1ccc(Cl)cc1)=N[C@@H](CC(=O)OC(C)(C)C)c1nnc(C)n1-2,Population Apoptotic (%),[1],41% and 34%
same,Population Fragmented Nuclei (%),[1],12%
same,Population Healthy Nuclei (%),[1],67% and 58%
same,Population Hoechst High Intensity Objects (%),[1],5% and 6%
same,Population Membrane Permeable-Phenotype (%),[1],21% and 12%
same,Population Mitochondria Different-Phenotype (%),[1],17% and 22%
same,Population Mitotic Cells (%),[1],58% and 65%
same,Population Normal (%),[1],94% and 93%
same,Population Pyknosed Nuclei (%),[1],19% and 20%
same,Population Tubulin-Different-Phenotype (%),[1],17% and 24%
same,Total Cell Count,[1],1986
same,Population Apoptotic (%),[2],28% and 14%
same,Population Fragmented Nuclei (%),[2],29% and 21%
same,Population Healthy Nuclei (%),[2],55% and 62%
same,Population Hoechst High Intensity Objects (%),[2],13% and 12%
same,Population Membrane Permeable-Phenotype (%),[2],14%
same,Population Mitochondria Different-Phenotype (%),[2],28% and 33%
same,Population Mitotic Cells (%),[2],71% and 85%
same,Population Normal (%),[2],86% and 87%
same,Population Pyknosed Nuclei (%),[2],15% and 16%
same,Population Tubulin-Different-Phenotype (%),[2],36% and 27%
same,Population Apoptotic (%),[3],88%
same,Population Fragmented Nuclei (%),[3],16% and 20%
same,Population Healthy Nuclei (%),[3],58%
same,Population Hoechst High Intensity Objects (%),[3],5% and 6%
same,Population Membrane Permeable-Phenotype (%),[3],27% and 23%
same,Population Mitochondria Different-Phenotype (%),[3],19% and 29%
same,Population Mitotic Cells (%),[3],12%
same,Population Normal (%),[3],94% and 93%
same,Population Pyknosed Nuclei (%),[3],24% and 20%
same,Population Tubulin-Different-Phenotype (%),[3],30% and 40%
same,Population Apoptotic (%),[4],76% and 64%
same,Population Fragmented Nuclei (%),[4],30% and 25%
same,Population Healthy Nuclei (%),[4],53% and 52%
same,Population Hoechst High Intensity Objects (%),[4],11% and 12%
same,Population Membrane Permeable-Phenotype (%),[4],20% and 18%
same,Population Mitochondria Different-Phenotype (%),[4],30% and 23%
same,Population Mitotic Cells (%),[4],23% and 35%
same,Population Normal (%),[4],88%
same,Population Pyknosed Nuclei (%),[4],15% and 22%
same,Population Tubulin-Different-Phenotype (%),[4],52% and 34%
